Test results taken from article PMC4085996 (ChemMedChem, 2014).
Several values for one entry are separate records, joined by “and”; a condition that tells them apart may be missing. Equal entries are not always repeated. Where two headings read alike, the source gives them in different places.

Key:
[1] = tested on: HIV-1 RT multidrug-resistant (RTMDR) viral strain; conditions: read-out: EC50 RTMDR (prior studies); same assays for leads and drugs; cited from earlier work
[2] = tested on: HIV-1 NL4-3 (wild-type) virus; experiment: microbe, parasite or virus in culture; assay type: cell-based
HIV-1 IIIB (wt) = experiment: HIV-1 infection assay using MT-2 cells; assay type: cell-based
How it was run: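 MT-2 cells (10^4/well) infected overnight with 100 TCID50 HIV-1 IIIB in RPMI 1640 plus 10% FBS, with or without graded concentrations of test compound. Medium then replaced with compound-free medium. On day 4 post-infection, supernatants mixed with equal volume 5% Triton X-100 and p24 antigen quantified by ELISA. EC50 calculated from percent inhibition of p24 production.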

[3] = CytoTox-Glo cytotoxicity assay; assay type: cell-based; conditions: human, TZM-bl cells
How it was run: (§1)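 Run alongside the antiviral assays. TZM-bl cells were cultured for one day with graded concentrations of test compound. Percent viable cells was determined with the CytoTox-Glo kit according to the manufacturer's protocol.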

[4] = Microsomal stability assay; assay type: in vitro ADME; conditions: 1 μM compound, 0.1 mg/mL human liver microsomes, 37 °C
[5] = tested on: HIV-1 RTMDR (RT L74V, M41L, V106A, T215Y); assay type: cell-based; conditions: TZM-bl cells; for Resistance fold change RTMDR: versus NL4-3(wt); for EC50: read-out: EC50 RTMDR
HIV-1 NL4-3 K101E mutant = assay type: cell-based; conditions: TZM-bl cells; for Resistance fold change K101E: versus NL4-3(wt); for EC50: read-out: EC50 K101E
HIV-1 NL4-3 E138K mutant = assay type: cell-based; conditions: TZM-bl cells; for Resistance fold change E138K: versus NL4-3(wt); for EC50: read-out: EC50 E138K
TZM-bl cells = experiment: CytoTox-Glo cytotoxicity assay; assay type: cell-based; conditions: one day, average of two independent tests
How it was run: as §1

[6] = Aqueous solubility measurement; assay type: physicochemical; conditions: triplicate; for Aqueous solubility pH 2.0: pH 2.0, HPLC method; for Aqueous solubility pH 7.4: pH 7.4, HPLC method
Log P measurement = assay type: physicochemical; conditions: measured at pH7.4 by HPLC method, triplicate
[7] = tested on: HIV-1 A17 (K103N and Y181C); assay type: cell-based; conditions: MT-2 cells; for Resistance fold change A17: versus IIIB (wt); for EC50: read-out: EC50 A17
[8] = tested on: HIV-1 wild-type and resistant viral strains with RTMDR, K101E or E138K mutation; experiment: Text summary: antiviral potency over wild-type and resistant strains; assay type: cell-based
[9] = read-out: EC50 (NL4-3 infection of TZM-bl cells), mean ± SD, at least three independent experiments
[10] = read-out: EC50 NL4-3(wt), TZM-bl cells, Table 2
[11] = read-out: EC50 IIIB (wt), MT-2 cells

Cc1cc(C#N)cc(C)c1Oc1nc(Nc2ccc(C#N)cc2)nc(N)c1Br [1a, etravirine]
EC50 [1]: 1 nM

Cc1cc(/C=C/C#N)cc(C)c1Nc1ccnc(Nc2ccc(C#N)cc2)n1 [1b, rilpivirine, reference compound]
EC50 ([2]; Human immunodeficiency virus 1, NL43, TZM-bl, read-out: EC50 NL4-3(wt)): 0.44 nM | EC50 (HIV-1 IIIB (wt); Human immunodeficiency virus 1, IIIB, MT2, read-out: EC50 IIIB (wt)): 0.49 nM | CC50 at 1 day [3]: 19400 nM | HLM t1/2 [4]: 39.52 min | EC50 [1]: 0.49 nM

N#Cc1ccc(Nc2nc(Oc3c(F)cccc3F)ccc2N)cc1 [6a, N^2-(4′-Cyanophenyl)amino-6-(2”,6”-difluoro)phenoxypyridin-3-amine]
EC50 [2, 9]: 6.78 ± 1.18 nM | EC50 [2, 10]: 6.78 nM | Resistance fold change RTMDR [5]: 0.52 | EC50 [5]: 3.55 nM | Resistance fold change K101E (HIV-1 NL4-3 K101E mutant): 7.82 | EC50 (HIV-1 NL4-3 K101E mutant): 53 nM | Resistance fold change E138K (HIV-1 NL4-3 E138K mutant): 4.3 | EC50 (HIV-1 NL4-3 E138K mutant): > 29 nM | CC50 (TZM-bl cells): 19200 nM | HLM t1/2 [4]: 44.01 min | Aqueous solubility pH 2.0 [6]: 8.42 μg/mL | Aqueous solubility pH 7.4 [6]: 1.58 μg/mL | log P (Log P measurement): >5

N#Cc1ccc(Nc2nc(Oc3c(F)cc(Br)cc3F)ccc2N)cc1 [6b]
EC50 [2, 9]: 7.43 ± 1.1 nM | CC50 (TZM-bl cells): > 9590 nM

N#Cc1ccc(Nc2nc(Oc3c(F)cc(CO)cc3F)ccc2N)cc1 [6c, N^2-(4′-Cyanophenyl)amino-6-(2”,6”-difluoro-4”-hydroxymethyl)phenoxypyridine-3-amine]
EC50 [2, 9]: 57.1 ± 9.2 nM | CC50 (TZM-bl cells): > 27200 nM

CC(=O)OCc1cc(F)c(Oc2ccc(N)c(Nc3ccc(C#N)cc3)n2)c(F)c1 [6d, N^2-(4′-Cyanophenyl)amino-6-(2”,6”-difluoro-4”-acetoxymethyl)phenoxypyridin-3-amine]
EC50 [2, 9]: 290 ± 46 nM

N#Cc1ccc(Nc2nc(Oc3c(F)cc(C=NO)cc3F)ccc2N)cc1 [6e, N^2-(4′-Cyanophenyl)amino-6-(2”,6”-difluoro-4”-(hydroxyimino)methyl)phenoxy pyridin-3-amine]
EC50 [2, 9]: 261 ± 55.1 nM | CC50 (TZM-bl cells): > 26200 nM

N#Cc1ccc(Nc2nc(Oc3c(F)cc(C#N)cc3F)ccc2N)cc1 [6f, N^2-(4′-Cyanophenyl)amino-6-(2”,6”-difluoro-4”-cyano)phenoxypyridin-3-amine]
EC50 [2, 9]: 5.16 ± 1.57 nM | CC50 (TZM-bl cells): > 9390 nM

N#C/C=C/c1cc(F)c(Oc2ccc(N)c(Nc3ccc(C#N)cc3)n2)c(F)c1 [6g, (E)-N^2-(4′-Cyanophenyl)amino-6-(4”-cyanovinyl-2”,6”-difluoro)phenoxypyridin-3-amine]
EC50 [2, 9]: 0.75 ± 0.18 nM | EC50 [2, 10]: 0.75 nM | Resistance fold change RTMDR [5]: 46.3 | EC50 [5]: 34.7 nM | Resistance fold change K101E (HIV-1 NL4-3 K101E mutant): 9.6 | EC50 (HIV-1 NL4-3 K101E mutant): 7.2 nM | Resistance fold change E138K (HIV-1 NL4-3 E138K mutant): 10.3 | EC50 (HIV-1 NL4-3 E138K mutant): 7.71 nM | EC50 (HIV-1 IIIB (wt); [11]): 1.11 nM | Resistance fold change A17 [7]: > 450 | EC50 [7]: > 500 nM | CC50 (TZM-bl cells): 11000 nM | HLM t1/2 [4]: 76.46 min | Aqueous solubility pH 2.0 [6]: 1.27 μg/mL | Aqueous solubility pH 7.4 [6]: 0.72 μg/mL | log P (Log P measurement): 3.48

N#C/C(=C\c1cc(F)c(Oc2ccc(N)c(Nc3ccc(C#N)cc3)n2)c(F)c1)C(N)=O [6h, (E)-6-[4”-(3-Amino-2-cyano-3-oxoprop-1-enyl)-2”,6”-difluoro]phenoxy-N^2-(4′-cyanophenyl)pyridin-2,3-diamine]
EC50 [2, 9]: 370 ± 59 nM | CC50 (TZM-bl cells): 15800 nM

CC(=O)CCc1cc(F)c(Oc2ccc(N)c(Nc3ccc(C#N)cc3)n2)c(F)c1 [6i, N^2-(4′-Cyanophenyl)amino-6-(2”,6”-difluoro-4”-(3-oxobutyl)phenoxy)pyridin-3-amine]
EC50 [2, 9]: 4.66 ± 0.95 nM | CC50 (TZM-bl cells): > 9800 nM

CCCOC(=O)c1cc(F)c(Oc2ccc(N)c(Nc3ccc(C#N)cc3)n2)c(F)c1 [6j, N^2-(4′-Cyanophenyl)amino-6-(2”,6”-difluoro-4”-propylcarbmethoxy)phenoxypyr idin-3-amine]
EC50 [2, 9]: 99 ± 19 nM | CC50 (TZM-bl cells): 15300 nM

N#Cc1ccc(Nc2nc(Oc3c(F)cc(/C=C/C(N)=O)cc3F)ccc2N)cc1 [6k, (E)-N^2-(4′-Cyanophenyl)amino-6-(2”,6”-difluoro-4”-(2-carbamoyl)vinyl)phenoxy pyridin-3-amine]
EC50 [2, 9]: 614 ± 118 nM | CC50 (TZM-bl cells): > 24600 nM

N#CCCc1cc(F)c(Oc2ccc(N)c(Nc3ccc(C#N)cc3)n2)c(F)c1 [6l, 6-(4”-(2-Cyanoethyl)-2”,6”-difluoro)phenoxy-N^2-(4′-cyanophenyl)aminopyridin-3-amine]
EC50 [2, 9]: 2.81 ± 0.59 nM | CC50 (TZM-bl cells): > 10200 nM

N#Cc1ccc(Nc2nc(Oc3c(F)cc(CCCO)cc3F)ccc2N)cc1 [6n, N^2-(4′-Cyanophenyl)amino-6-(2”,6”-difluoro-4”-(3-hydroxypropyl)phenoxy) pyridin-3-amine]
EC50 [2, 9]: 48 ± 9.8 nM | CC50 (TZM-bl cells): > 25200 nM

N#Cc1ccc(Nc2nc(Oc3c(Br)cc(C#N)cc3Br)ccc2N)cc1 [8a, 6-(4”-Cyano-2”,6”-dibromo)phenoxy-N^2-(4′-cyanophenyl)pyridin-2,3-diamine]
EC50 [2, 9]: 0.99 nM and 0.93 nM | EC50 [2, 10]: 0.93 nM | Resistance fold change RTMDR [5]: 2.6 | EC50 [5]: 2.47 nM | Resistance fold change K101E (HIV-1 NL4-3 K101E mutant): 3.3 | EC50 (HIV-1 NL4-3 K101E mutant): 3.09 nM | Resistance fold change E138K (HIV-1 NL4-3 E138K mutant): 5.8 | EC50 (HIV-1 NL4-3 E138K mutant): 5.44 nM | EC50 (HIV-1 IIIB (wt); [11]): 12.4 nM | Resistance fold change A17 [7]: 30.8 | EC50 [7]: 384 nM | CC50 (TZM-bl cells): 13200 nM | HLM t1/2 [4]: 41.66 min | Aqueous solubility pH 2.0 [6]: 0.79 μg/mL | Aqueous solubility pH 7.4 [6]: 0.72 μg/mL | log P (Log P measurement): 3.30

N#C/C=C/c1cc(Br)c(Oc2ccc(N)c(Nc3ccc(C#N)cc3)n2)c(Br)c1 [8b, (E)-N^2-(4′-Cyanophenyl)amino-6-(4”-cyanovinyl-2”,6”-dibromo)phenoxypyridin-3-diamine]
EC50 [2, 9]: 0.33 ± 0.09 nM | EC50 [2, 10]: 0.33 nM | Resistance fold change RTMDR [5]: 2.2 | EC50 [5]: 0.74 nM | Resistance fold change K101E (HIV-1 NL4-3 K101E mutant): 23.1 | EC50 (HIV-1 NL4-3 K101E mutant): 7.63 nM | Resistance fold change E138K (HIV-1 NL4-3 E138K mutant): 12.4 | EC50 (HIV-1 NL4-3 E138K mutant): 4.11 nM | EC50 (HIV-1 IIIB (wt); [11]): 3.04 nM | Resistance fold change A17 [7]: 65.7 | EC50 [7]: 200 nM | CC50 (TZM-bl cells): 8220 nM | HLM t1/2 [4]: 21.87 min | Aqueous solubility pH 2.0 [6]: 0.63 μg/mL | Aqueous solubility pH 7.4 [6]: 0.62 μg/mL | log P (Log P measurement): 3.55

COc1cc(/C=C/C#N)cc(Br)c1Oc1ccc(N)c(Nc2ccc(C#N)cc2)n1 [8c, (E)-6-(2”-Bromo-4”-cyanovinyl-6”-methoxy)phenoxy-N^2-(4′-cyanophenyl) pyridin-2,3-diamine]
EC50 [2, 9]: 3.25 ± 0.89 nM | EC50 [2, 10]: 3.25 nM | Resistance fold change RTMDR [5]: 1.1 | EC50 [5]: 3.46 nM | Resistance fold change K101E (HIV-1 NL4-3 K101E mutant): 1.2 | EC50 (HIV-1 NL4-3 K101E mutant): 3.9 nM | Resistance fold change E138K (HIV-1 NL4-3 E138K mutant): 2.1 | EC50 (HIV-1 NL4-3 E138K mutant): 6.93 nM | EC50 (HIV-1 IIIB (wt); [11]): 4.53 nM | Resistance fold change A17 [7]: 18.6 | EC50 [7]: 84.4 nM | CC50 (TZM-bl cells): 21000 nM | HLM t1/2 [4]: 54.7 min and 54.71 min | Aqueous solubility pH 2.0 [6]: 0.82 μg/mL | Aqueous solubility pH 7.4 [6]: 0.50 μg/mL | log P (Log P measurement): 3.31 | resistance fold change (RFC), range over resistant strains [8]: 1.1–2.1

N#C/C=C/c1cc(Cl)c(Oc2ccc(N)c(Nc3ccc(C#N)cc3)n2)c(Cl)c1 [8d, (E)-N^2-(4′-Cyanophenyl)amino-6-(4”-cyanovinyl-2”,6”-dichloro)phenoxypyridin-3-amine]
EC50 [2, 9]: 8.14 ± 2.49 nM | CC50 (TZM-bl cells): 10700 nM | HLM t1/2 [4]: 39.61 min | Aqueous solubility pH 2.0 [6]: 0.81 μg/mL | Aqueous solubility pH 7.4 [6]: 0.70 μg/mL | log P (Log P measurement): >5

COc1cc(/C=C/C#N)ccc1Oc1ccc(N)c(Nc2ccc(C#N)cc2)n1 [8e, (E)-N^2-(4′-Cyanophenyl)amino-6-(2”-methoxy-4”-cyanovinyl)phenoxypyridin-3-amine]
EC50 [2, 9]: 16.7 ± 4.33 nM | CC50 (TZM-bl cells): > 20600 nM

N^2-(4′-Cyanophenyl)amino-6-(4”-(2-cyano)propylcarbamoyl-2”,6”-difluoro)phen oxypyridin-3-amine [6m]
EC50 [2, 9]: 350 ± 52 nM | CC50 (TZM-bl cells): 15100 nM
